From paper PMC3788622 (Journal of Medicinal Chemistry, 2013)
“Also recorded” adds a separate entry of the source.

What was measured:
male C57BL/6J mice [1] = assay: Escalating single dose subcutaneous injections: animal weight and behavior; format: in vivo, mouse; details: single sc injection at 1, 3, and 10 mg/kg, observed 9 days
How it was run: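 Male C57BL/6J mice, 8 weeks old, were acclimatised 3 days after arrival. Groups of four received one sc dose of 1, 3 or 10 mg/kg in up to 200 μL 25% DMSO/saline. Doses were set by UV/vis using ε 69 500 M–1·cm–1 near 315 nm. Mice were weighed daily for 9 days, then sacrificed. Humane end point was visible duress or weight loss over 15% of starting weight.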

LNCaP xenografts = details: immunocompromised mice, three sc injections at 1 mg/kg; cited from earlier work
p53 [2] = details: cited from earlier work
male C57BL/6J mice [3] = assay: Serum markers of liver and kidney damage after multiple subcutaneous injections; format: in vivo, mouse; details: 1 mg/kg sc every 3 days, three injections
How it was run: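 Male C57BL/6J mice, 8 weeks old, were dosed in groups of three with 1 mg/kg sc every 3 days for three injections and sacrificed 2 days after the last. Weight was recorded on injection days and at the end point. Retro-orbital blood was spun at 6000 rpm for 5 min. Serum ALT, AST, total bilirubin, BUN and creatinine were assayed blinded.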

male C57BL/6J mice [4] = assay: Histopathology after single subcutaneous injection; format: in vivo, mouse
How it was run: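 After the single sc dose (1, 3 or 10 mg/kg, 25% DMSO/saline, 9-day observation), two representative mice per group were fixed in 10% formalin. A veterinary pathologist examined cecum, duodenum, heart, ileum, kidney, liver, lung, pancreas, spleen and stomach, blinded to animal identity.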

male C57BL/6J mice [5] = assay: Serum markers of liver and kidney damage after single subcutaneous injection; format: in vivo, mouse; details: single sc dose 1, 3, 10 mg/kg; dose stated in the value
How it was run: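 All mice from the single sc dose groups (1, 3, 10 mg/kg in 25% DMSO/saline, n = 4, 9-day observation) were bled retro-orbitally. Serum was obtained by centrifugation at 6000 rpm for 5 min. ALT, AST, total bilirubin, BUN and creatinine were measured externally, blinded to animal identity.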

p53 [6] = assay: p53 protein ELISA; format: cell-based; details: LNCaP cells, 10 μM, 72 h
How it was run: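 LNCaP cells were treated with 10 μM test compound for 72 h. Controls were DMSO vehicle and 1 μM doxorubicin for 24 h. RPB1 was measured with an RPB1-specific ELISA kit and total p53 with a pan-p53 ELISA kit, each following the kit instructions, in biological triplicates.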

male C57BL/6J mice [7] = assay: Histopathology after multiple subcutaneous injections; format: in vivo, mouse; details: 1 mg/kg sc every 3 days, three injections

CN(CCCNC(=O)c1cccc(C(=O)O)c1)CCCNC(=O)c1cc(NC(=O)c2cc(NC(=O)c3cc(NC(=O)c4nc(NC(=O)[C@H](N)CCNC(=O)c5cc(NC(=O)c6cc(NC(=O)c7cc(NC(=O)c8nccn8C)cn7C)cn6C)cn5C)cn4C)cn3C)cn2C)cn1C [Polyamide 1, ImPyPyPy-2-(R)^H2Nγ-ImPyPyPy∼NHMe∼IPA]
Weight loss (male C57BL/6J mice [1]): significant weight loss only at 10 mg/kg | Growth of LNCaP xenografts (LNCaP xenografts): suppress the growth of LNCaP xenografts | Effect on cellular p53 protein (p53 [2]): increase cellular p53 protein | Alteration of liver and kidney serum markers (in words) (male C57BL/6J mice [3]): elevated AST and ALT | Liver lesions by histopathology (in words) (male C57BL/6J mice [4]; single sc dose 3 mg/kg): Mild hepatocellular necrosis and apoptosis | Kidney lesions by histopathology (in words) (male C57BL/6J mice [4]; single sc dose 10 mg/kg): Milder tubular regeneration and karyomegaly | Liver lesions by histopathology (in words) (male C57BL/6J mice [4]; single sc dose 10 mg/kg): Mild hepatocellular necrosis and apoptosis | Elevation of serum markers of liver and kidney damage (in words) (male C57BL/6J mice [5]): significant elevation of AST, ALT, and total bilirubin at 10 mg/kg; also recorded: moderate elevation of ALT at 3 mg/kg; also recorded: Elevation of creatinine and blood urea nitrogen (BUN) was not observed for any dose level | Cellular level of p53 protein (p53 [6]): increases | Kidney lesions by histopathology (in words) (male C57BL/6J mice [7]): mild variable tubular attenuation, karyomegaly, and epithelial necrosis and apoptosis | Liver lesions by histopathology (in words) (male C57BL/6J mice [7]): mild multifocal hepatocellular necrosis and apoptosis
